Data set [1] has as its system MRSA-pvl+. As to the kind of experiment: Time-kill experiment. To be noted: >3 h of exposure (Figure S2). The data set is classed as cell-based, Staphylococcus aureus. In short, it runs like this:
(§1)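 S. aureus suspension (1.5 × 10^5 CFU/mL) and test compound, prepared at 150 μg/mL before mixing, were added in equal volumes to flasks of MH broth. A flask without test compound served as control. Flasks were shaken at 150 rpm and 37°C for 24 h. At set intervals, 100 μL aliquots were spread on MH agar for colony counts.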

Data set [2] relates to MRSA-pvl-. The data set can be described thus: Time-kill experiment. It counts as cell-based, Staphylococcus aureus. To be noted: >3 h of exposure (Figure S2). In short, it runs like this:
as §1

Data set [3] concerns MSSA. The data set can be described thus: Time-kill experiment. It counts as cell-based, Staphylococcus aureus. In short, it runs like this: as §1
The subject of data set [4] is MRSA. As to the kind of experiment: Time-kill experiment. To be noted: for inhibition at 150 µg/mL: Staphylococcus aureus, MRSA, read-out: percentage of inhibition (time-kill). The data set is classed as cell-based, Staphylococcus aureus. In outline:
as §1

For another data set, the system named is zebrafish embryos. As to the kind of experiment: Reactive oxygen species. It counts as in vivo. In outline: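 Wild-type AB zebrafish embryos at 24 hpf, one per well and 10 per group, were exposed to five concentrations of test compound for 30, 60, 120 or 240 min. Controls were distilled water and 0.5 mM H2O2. Embryos were washed in PBS and spun 10,000 rpm, 5 min, 4°C. They were homogenized in cold PBS and spun 12,372 rpm, 30 min, 4°C. Supernatant was incubated with DCFH-DA (stock 10 mg/mL in DMSO) 30 min in the dark; fluorescence read at ex 485/em 530 nm, in triplicate.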

Data set [5] can be described thus: In vitro cytotoxicity MTT assay. It counts as cell-based, murine. The conditions noted are these: mouse, 3T3 murine fibroblast cells, cell viability.
For data set [6], the system named is 3T3 murine fibroblast cells. The data set can be described thus: In vitro cytotoxicity MTT assay. To be noted: 50 µg/mL, 24 h. The data set is classed as cell-based. On the technique in general: Tetrazolium assays rely on reduction of a dye to a coloured formazan, in cell work by metabolically active cells.
Data set [7] relates to MSSA. As to the kind of experiment: HRTEM observation of treated bacteria. To be noted: 150 µg/mL for 12 h. It counts as cell-based, Staphylococcus aureus. In outline: (§2)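 After the time-kill exposure, MRSA (ATCC 700699) and MSSA (ATCC 25923) cells were processed for electron microscopy. Reagents included glutaraldehyde, cacodylate buffer, osmium tetroxide and acetone, followed by resin embedding. Sections of 1 µm were cut and stained with toluidine blue, and areas were chosen by light microscopy. Sections were then mounted on 100-mesh copper grids, stained 15 min with 1% aqueous uranyl acetate, washed, and imaged at 100 kV.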

The test system of data set [8] is MRSA-pvl-. The data set can be described thus: Kirby-Bauer disk diffusion test. The data set is classed as cell-based, Staphylococcus aureus. To be noted: 18 h. In outline: (§3)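 Disk diffusion followed CLSI 2013. Sterile disks soaked in test compound (0–1000 µg/mL) were placed on MH agar and held 30 min at room temperature for diffusion. Plates were then incubated 18 h at 37°C and zones of inhibition read. Controls were distilled water (negative) and a 30 µg cefoxitin disk (positive). Strains were MSSA ATCC 25923 and community-acquired MRSA-pvl+ (A33) and pvl- (172817) lab isolates.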

The test system of data set [9] is MRSA-pvl+. The data set can be described thus: Kirby-Bauer disk diffusion test. To be noted: 18 h. It counts as cell-based, Staphylococcus aureus. In short, it runs like this: as §3
On the technique in general: In agar diffusion tests the substance spreads into inoculated agar from a disc or well.

Data set [10] deals with MRSA. As to the kind of experiment: CFU counting method. It counts as cell-based. To be noted: Staphylococcus aureus, read-out: percentage of inhibition (CFU). In short, it runs like this:
(§4)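 S. aureus strains (MRSA ATCC 700699; community-acquired MRSA-pvl+ A33 and MRSA-pvl- 172817 from the lab collection) at 1.5 × 10^5 CFU/mL were combined in well plates with MH broth and test compound (0–1000 μg/mL). Plates were shaken 4 h at 37°C, then diluted 100-fold and swabbed onto MH agar. After drying at room temperature, plates were incubated 18 h at 37°C and colonies counted. Percentage inhibition was calculated relative to distilled water (negative control); cefoxitin served as positive control.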

The subject of data set [11] is MRSA-pvl+. The data set can be described thus: CFU counting method. To be noted: Staphylococcus aureus, read-out: percentage of inhibition (CFU). It counts as cell-based. In short, it runs like this: as §4
In data set [12] the test system is MRSA. As to the kind of experiment: HRTEM observation of treated bacteria. It counts as cell-based, Staphylococcus aureus. The conditions noted are these: 150 µg/mL for 12 h. In outline: as §2
Data set [13] relates to MRSA-pvl-. The data set can be described thus: CFU counting method. The data set is classed as cell-based, Staphylococcus aureus. To be noted: 50 µg/mL. In outline: as §4
For data set [14], the system named is MSSA. The data set can be described thus: Kirby-Bauer disk diffusion test. It counts as cell-based, Staphylococcus aureus. The conditions noted are these: 18 h. In outline: as §3

Where “and” joins values, the source holds several entries; their conditions need not be identical. Equal entries are not always repeated. Where two headings read alike, the source gives them in different places.

`CO[C@@]1(NC(=O)Cc2cccs2)C(=O)N2C(C(=O)O)=C(COC(N)=O)CS[C@@H]21` [CFX, cefoxitin]: the “inhibition (time-kill)” value in the data set on MRSA-pvl+ [1], in the data set with MRSA-pvl- [2], with MSSA [3] (>3 h of exposure (Figure S2)) and in the data set with MRSA [4] (>3 h of exposure (Figure S2)) was “total inhibition” throughout.

Regarding `O=C(O)c1cc(O)c(O)c(O)c1` [GA, Gallic acid], the ROS content result was “significantly elevated” with zebrafish embryos (50 and 300 μg/mL, 60 min post-exposure); “comparable ROS content to control groups” with zebrafish embryos (30 min of exposure); “reverted to the normal range” in the data set on zebrafish embryos (120 min post-exposure). Further, the viability (as a rule, a per cent measure of how many cells are alive, often set against a control) at 24 h, 50 µg/mL in data set [5] (24 h) worked out at 22.2%. The viability at 72 h, 50 µg/mL in data set [5] (72 h) is 4.95%. The cell viability – broadly, a read-out of living cells in per cent, often relative to untreated cells – in [6] is reported as 22.16%. In addition, the “morphological changes of bacterial cells (HRTEM)” value with MSSA [7] is “disrupted morphology and damaged surface”; in the data set with MRSA [12] it was “disrupted morphology and damaged surface”. Besides, the “concentration at which growth is inhibited (zone of inhibition)” value in the data set on MRSA-pvl- [8] was 300 µg/mL and 150 µg/mL; with MRSA-pvl+ [9], 300 µg/mL; in the data set with MSSA [14] it was 150 µg/mL. Also, the inhibition (usually the share of the control response that was lost under treatment) at 150 µg/mL in the data set on MSSA [3] (Staphylococcus aureus, MSSA, 2 h, read-out: percentage of inhibition (time-kill)) came to 50.7%; in the data set on MRSA [4] (2 h), 44.9%; with MRSA [4] it was 29.4%. The inhibition at 50 µg/mL in the data set on MRSA [10] came to 98.3%; with MRSA-pvl+ [11], 80.1%. In addition, the “inhibition (CFU)” value with MRSA-pvl- [13] was “significant inhibition”.

For the origin of these results see article PMC9719714 (International Journal of Nanomedicine, 2022).
